Test results: ChEMBL document CHEMBL1128543, “Computer-aided design and synthesis of 5-substituted tryptamines and their pharmacology at the 5-HT1D receptor: discovery of compounds with potential anti-migraine properties” (J Med Chem, 1995)

Key:
[1] = biological target: 5-hydroxytryptamine receptor 1D (Homo sapiens) (UniProt P28221); experiment: (§1) Intrinsic activity against 5-hydroxytryptamine 1 receptor using rabbit saphenous vein assay.; format: tissue-based; settings: Oryctolagus cuniculus, target entry is the homologue from another species
Procedure, shortened: (§2)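 Male New Zealand White rabbit saphenous vein rings (4–5 mm) in Krebs–Henseleit at 37 °C, pH 7.4, gassed with 95% O₂:5% CO₂, under 2 g passive force. Tissues got 30 min pargyline (500 μM) and phenoxybenzamine (0.3 μM), then were washed and checked with 1 μM 5-HT. A cumulative 5-HT curve was followed 60 min later by a test agonist curve. Potency is p[A₅₀]; α is test max/5-HT max; n ≥ 3.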

Oryctolagus cuniculus = species: Oryctolagus cuniculus; experiment: as §1; format: tissue-based; procedure, shortened: as §2
[2] = biological target: 5-hydroxytryptamine receptor 1B (Homo sapiens, UniProt P28222); experiment: Binding affinity against 5-hydroxytryptamine 1D receptor beta using rabbit saphenous vein assay.; format: tissue-based
Procedure, shortened: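 Saphenous vein rings (4–5 mm) from male New Zealand White rabbits, in Krebs–Henseleit buffer at 37 °C, pH 7.4, gassed 95% O2/5% CO2, 2 g passive force. Pretreated with pargyline (500 μM) and phenoxybenzamine (0.3 μM) for 30 min, then washed. A cumulative 5-HT curve was followed after 60 min by a curve to the test agonist. p[A50] and α relative to 5-HT maximum were derived; mean of n ≥ 3.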

[3] = biological target: Adrenergic receptor alpha-1 (Homo sapiens) (UniProt P35348+P25100+P35368); experiment: Binding affinity against Alpha-1 adrenergic receptor using rabbit saphenous vein assay.; format: tissue-based; settings: Oryctolagus cuniculus, target entry is the homologue from another species
[4] = biological target: Beta-2 adrenergic receptor (Canis lupus familiaris) (UniProt P54833); experiment: Binding affinity towards Beta adrenergic receptor
[5] = biological target: D(2) dopamine receptor (Homo sapiens) (UniProt P14416); experiment: Binding affinity against Dopamine receptor D2 using rabbit saphenous vein assay.; format: tissue-based; settings: Oryctolagus cuniculus, target entry is the homologue from another species
D(1A) dopamine receptor = D(1A) dopamine receptor (Rattus norvegicus, UniProt P18901); experiment: Binding affinity against dopamine receptor D1 in rat striatum using [3H]SCH-23390 as radioligand; format: tissue-based
Procedure, shortened: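 Displacement of [³H]SCH23390 (0.3 nM, about K_D) from rat striatum homogenate, with test compounds run in duplicate over a wide range. Incubation was 30 min at 27 °C in 50 mM Tris-HCl with 5 mM CaCl₂, 0.1% w/v ascorbate and 10 mM pargyline. Assays were filtered and washed with ice-cold buffer, and bound label was counted by scintillation. Results are pK_i or pIC₅₀, n ≥ 3.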

[6] = biological target: Histamine H1 receptor (Homo sapiens) (UniProt P35367); experiment: Binding affinity against H1 receptor using rabbit saphenous vein assay.; format: tissue-based; settings: Oryctolagus cuniculus, target entry is the homologue from another species
[7] = biological target: Histamine H2 receptor (Homo sapiens) (UniProt P25021); experiment: Binding affinity against H2 receptor using rabbit saphenous vein assay.; format: tissue-based; settings: Oryctolagus cuniculus, target entry is the homologue from another species
[8] = biological target: Muscarinic acetylcholine receptor M3 (Homo sapiens) (UniProt P20309); experiment: Binding affinity against Muscarinic acetylcholine receptor M3 using rabbit saphenous vein assay.; format: tissue-based; settings: Oryctolagus cuniculus, target entry is the homologue from another species
[9] = biological target: T1, Adrenergic receptor alpha-2 (Rattus norvegicus, UniProt P22086+P19328+P22909); experiment: Binding affinity against Alpha-2 adrenergic receptor in rat cortex using [3H]-idazoxan as radioligand
T1 sequence (P22086 whole entry): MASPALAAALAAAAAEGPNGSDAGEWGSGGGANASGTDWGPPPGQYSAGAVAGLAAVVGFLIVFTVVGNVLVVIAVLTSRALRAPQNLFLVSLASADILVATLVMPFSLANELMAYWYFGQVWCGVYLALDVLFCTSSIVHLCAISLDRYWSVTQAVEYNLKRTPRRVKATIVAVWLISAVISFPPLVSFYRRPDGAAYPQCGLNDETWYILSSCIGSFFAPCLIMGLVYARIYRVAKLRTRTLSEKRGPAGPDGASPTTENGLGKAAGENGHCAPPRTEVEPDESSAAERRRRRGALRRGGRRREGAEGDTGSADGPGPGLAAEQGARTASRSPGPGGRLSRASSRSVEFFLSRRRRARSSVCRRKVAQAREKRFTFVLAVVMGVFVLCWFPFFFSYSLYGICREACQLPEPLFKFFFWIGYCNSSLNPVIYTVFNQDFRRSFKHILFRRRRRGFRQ
T1 sequence (P19328 whole entry): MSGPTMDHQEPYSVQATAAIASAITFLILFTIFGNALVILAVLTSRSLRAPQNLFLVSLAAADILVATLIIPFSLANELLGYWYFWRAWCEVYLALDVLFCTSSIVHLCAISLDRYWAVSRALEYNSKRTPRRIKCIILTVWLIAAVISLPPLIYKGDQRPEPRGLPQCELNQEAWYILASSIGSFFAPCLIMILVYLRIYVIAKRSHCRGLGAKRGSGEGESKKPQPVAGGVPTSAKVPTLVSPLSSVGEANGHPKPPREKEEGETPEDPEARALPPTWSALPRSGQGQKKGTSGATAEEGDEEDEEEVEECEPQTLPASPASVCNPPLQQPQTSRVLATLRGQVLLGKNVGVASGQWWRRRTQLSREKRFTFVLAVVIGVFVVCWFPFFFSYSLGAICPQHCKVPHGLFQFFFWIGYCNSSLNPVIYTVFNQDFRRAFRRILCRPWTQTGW
T1 sequence (P22909 whole entry): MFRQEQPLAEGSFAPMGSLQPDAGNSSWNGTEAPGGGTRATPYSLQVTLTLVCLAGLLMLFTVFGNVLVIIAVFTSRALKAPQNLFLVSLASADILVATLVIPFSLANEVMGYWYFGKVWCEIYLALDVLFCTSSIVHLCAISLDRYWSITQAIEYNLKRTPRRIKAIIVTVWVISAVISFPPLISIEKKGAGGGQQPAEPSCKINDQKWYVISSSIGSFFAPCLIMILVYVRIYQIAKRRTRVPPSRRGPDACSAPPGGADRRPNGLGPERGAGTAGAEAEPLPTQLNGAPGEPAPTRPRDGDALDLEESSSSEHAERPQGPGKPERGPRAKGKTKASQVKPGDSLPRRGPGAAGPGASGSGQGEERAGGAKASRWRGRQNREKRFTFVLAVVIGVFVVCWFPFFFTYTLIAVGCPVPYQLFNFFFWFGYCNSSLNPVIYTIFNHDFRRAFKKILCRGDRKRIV
Procedure, shortened: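 Competition binding on rat cortex with [³H]idazoxan (7 nM, about K_D) against a wide test range run in duplicate. Incubation was 30 min at 27 °C in 50 mM Tris-HCl, 5 mM CaCl₂, 0.1% ascorbate and 10 mM pargyline. Assays were ended by rapid filtration and read by scintillation. Values are pK_i or pIC₅₀, mean of n ≥ 3.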

Histamine H1 receptor (Homo sapiens), sequence (P35367 whole entry): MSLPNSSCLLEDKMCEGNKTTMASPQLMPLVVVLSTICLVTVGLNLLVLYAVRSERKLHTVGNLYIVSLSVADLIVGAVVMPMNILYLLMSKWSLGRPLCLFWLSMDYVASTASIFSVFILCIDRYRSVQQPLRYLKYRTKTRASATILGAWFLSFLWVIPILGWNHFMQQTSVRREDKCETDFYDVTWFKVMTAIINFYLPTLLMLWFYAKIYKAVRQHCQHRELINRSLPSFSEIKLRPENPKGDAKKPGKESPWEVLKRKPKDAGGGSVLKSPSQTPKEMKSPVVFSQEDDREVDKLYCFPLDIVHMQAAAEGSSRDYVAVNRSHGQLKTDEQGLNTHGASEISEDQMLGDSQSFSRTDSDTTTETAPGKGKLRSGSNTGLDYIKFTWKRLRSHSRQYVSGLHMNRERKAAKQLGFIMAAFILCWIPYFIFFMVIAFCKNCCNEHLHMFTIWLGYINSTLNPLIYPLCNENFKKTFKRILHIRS
Muscarinic acetylcholine receptor M3 (Homo sapiens), sequence (P20309 whole entry, looked up): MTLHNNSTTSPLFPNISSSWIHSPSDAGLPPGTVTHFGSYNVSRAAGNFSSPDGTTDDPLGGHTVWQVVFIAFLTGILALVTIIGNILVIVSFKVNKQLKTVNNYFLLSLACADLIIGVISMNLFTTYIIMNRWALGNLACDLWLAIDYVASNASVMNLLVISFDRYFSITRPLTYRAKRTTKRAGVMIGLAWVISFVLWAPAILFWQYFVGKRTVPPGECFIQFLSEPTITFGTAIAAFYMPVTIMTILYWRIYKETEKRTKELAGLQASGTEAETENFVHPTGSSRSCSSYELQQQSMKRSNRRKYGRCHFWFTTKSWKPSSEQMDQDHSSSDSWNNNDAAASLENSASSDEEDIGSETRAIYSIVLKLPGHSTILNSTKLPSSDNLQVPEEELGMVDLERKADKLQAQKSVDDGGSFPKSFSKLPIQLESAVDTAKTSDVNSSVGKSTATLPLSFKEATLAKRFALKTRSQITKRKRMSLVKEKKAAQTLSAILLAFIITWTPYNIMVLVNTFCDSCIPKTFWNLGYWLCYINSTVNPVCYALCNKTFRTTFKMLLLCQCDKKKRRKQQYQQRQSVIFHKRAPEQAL
Beta-2 adrenergic receptor (Canis lupus familiaris), sequence (P54833 whole entry, looked up): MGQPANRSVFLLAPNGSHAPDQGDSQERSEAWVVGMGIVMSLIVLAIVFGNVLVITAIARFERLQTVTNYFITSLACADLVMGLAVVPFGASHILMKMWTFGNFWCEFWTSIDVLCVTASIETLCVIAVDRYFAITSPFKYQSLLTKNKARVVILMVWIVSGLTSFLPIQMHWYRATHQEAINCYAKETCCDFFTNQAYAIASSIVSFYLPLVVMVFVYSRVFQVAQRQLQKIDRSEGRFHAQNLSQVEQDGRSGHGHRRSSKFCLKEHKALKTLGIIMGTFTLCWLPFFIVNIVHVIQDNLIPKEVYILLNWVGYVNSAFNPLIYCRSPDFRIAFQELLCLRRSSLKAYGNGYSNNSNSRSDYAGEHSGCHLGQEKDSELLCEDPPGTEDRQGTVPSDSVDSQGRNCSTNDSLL
5-hydroxytryptamine receptor 1B, sequence (P28222 whole entry): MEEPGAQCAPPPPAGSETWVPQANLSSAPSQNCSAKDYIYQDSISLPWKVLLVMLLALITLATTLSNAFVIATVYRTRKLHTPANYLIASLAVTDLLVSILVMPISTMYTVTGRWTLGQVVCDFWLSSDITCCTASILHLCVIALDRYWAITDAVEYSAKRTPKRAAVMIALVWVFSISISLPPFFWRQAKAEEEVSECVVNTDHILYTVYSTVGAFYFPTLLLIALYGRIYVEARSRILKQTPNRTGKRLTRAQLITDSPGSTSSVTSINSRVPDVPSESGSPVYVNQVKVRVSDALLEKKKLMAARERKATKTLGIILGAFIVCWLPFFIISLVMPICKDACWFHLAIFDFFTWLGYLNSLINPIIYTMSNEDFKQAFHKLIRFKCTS
D(2) dopamine receptor (Homo sapiens), sequence (P14416 whole entry): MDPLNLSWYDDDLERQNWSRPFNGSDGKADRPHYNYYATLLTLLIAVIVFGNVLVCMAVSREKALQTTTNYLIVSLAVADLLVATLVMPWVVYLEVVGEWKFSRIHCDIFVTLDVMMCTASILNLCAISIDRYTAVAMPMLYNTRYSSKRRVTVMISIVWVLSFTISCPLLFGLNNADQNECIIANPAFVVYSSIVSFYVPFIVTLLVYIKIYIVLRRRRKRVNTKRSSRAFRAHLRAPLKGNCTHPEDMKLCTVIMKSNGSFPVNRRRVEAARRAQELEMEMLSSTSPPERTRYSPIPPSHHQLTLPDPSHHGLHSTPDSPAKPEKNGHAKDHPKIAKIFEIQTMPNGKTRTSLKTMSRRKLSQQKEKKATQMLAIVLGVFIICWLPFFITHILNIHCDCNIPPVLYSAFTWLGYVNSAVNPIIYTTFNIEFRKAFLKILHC
Histamine H2 receptor (Homo sapiens), sequence (P25021 whole entry): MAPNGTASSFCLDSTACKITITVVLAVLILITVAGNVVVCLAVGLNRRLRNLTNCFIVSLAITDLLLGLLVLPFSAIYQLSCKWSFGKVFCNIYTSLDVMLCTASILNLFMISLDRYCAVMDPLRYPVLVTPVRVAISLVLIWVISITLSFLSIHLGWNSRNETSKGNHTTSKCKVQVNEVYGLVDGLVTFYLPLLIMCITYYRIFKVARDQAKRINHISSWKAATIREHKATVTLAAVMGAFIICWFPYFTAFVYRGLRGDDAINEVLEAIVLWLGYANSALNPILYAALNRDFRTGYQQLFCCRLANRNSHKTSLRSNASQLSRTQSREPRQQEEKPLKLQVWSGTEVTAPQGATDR
5-hydroxytryptamine receptor 1D (Homo sapiens), sequence (P28221 whole entry): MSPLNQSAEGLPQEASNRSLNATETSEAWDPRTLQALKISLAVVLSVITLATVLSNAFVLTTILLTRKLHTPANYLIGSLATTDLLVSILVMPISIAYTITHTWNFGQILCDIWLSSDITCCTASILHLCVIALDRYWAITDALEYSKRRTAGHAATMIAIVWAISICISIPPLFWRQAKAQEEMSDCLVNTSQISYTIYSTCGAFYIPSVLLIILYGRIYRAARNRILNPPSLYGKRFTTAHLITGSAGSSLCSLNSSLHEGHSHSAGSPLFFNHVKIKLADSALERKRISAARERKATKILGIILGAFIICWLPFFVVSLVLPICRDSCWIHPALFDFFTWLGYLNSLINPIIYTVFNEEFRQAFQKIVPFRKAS
D(1A) dopamine receptor, sequence (P18901 whole entry): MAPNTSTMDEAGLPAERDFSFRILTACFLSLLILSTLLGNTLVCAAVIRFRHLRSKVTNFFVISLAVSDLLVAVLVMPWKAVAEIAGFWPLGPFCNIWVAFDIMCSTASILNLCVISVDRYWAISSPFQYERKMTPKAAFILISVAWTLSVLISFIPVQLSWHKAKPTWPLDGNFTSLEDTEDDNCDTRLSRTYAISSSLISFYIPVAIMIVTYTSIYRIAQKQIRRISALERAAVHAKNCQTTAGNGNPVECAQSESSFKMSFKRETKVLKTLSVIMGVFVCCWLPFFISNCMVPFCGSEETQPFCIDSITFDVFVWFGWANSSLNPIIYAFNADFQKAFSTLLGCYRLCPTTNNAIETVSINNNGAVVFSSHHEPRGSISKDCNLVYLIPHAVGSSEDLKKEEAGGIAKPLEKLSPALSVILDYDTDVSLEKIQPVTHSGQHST

p[A50] [1]: 8.7
Intrinsic activity (Oryctolagus cuniculus): 0.77
Kd [2]: 1.5 nM
p[A50] [3]: < 4
p[A50] [4]: < 4
p[A50] [5]: < 4
Kd (D(1A) dopamine receptor): 0.3 nM
p[A50] [6]: 5.5
p[A50] [7]: < 4.5
p[A50] [8]: < 4.5
Kd [9]: 7 nM
SMILES: CN(C)CCc1c[nH]c2ccc(C[C@H]3COC(=O)N3)cc12 [ZOLMITRIPTAN]
